Experiments:
SMMC-7721 = test: Cytotoxicity against human SMMC7721 cells after 48 hrs by MTT assay; assay type: functional, cell-based
Outline: (§1)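 Cells seeded at 5000 to 10 000 per well, exposed to compounds at a range of concentrations for 48 h at 37 °C. MTT then added for 4 h at 37 °C under 5% CO2. Formazan dissolved in 10% SDS and absorbance read at 595 nm. Each concentration tested in triplicate. IC50 derived by the Reed and Muench method, with cisplatin as positive control.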

MCF7 = test: Cytotoxicity against human MCF7 cells after 48 hrs by MTT assay; assay type: functional, cell-based; outline: as §1
A549 = test: Cytotoxicity against human A549 cells after 48 hrs by MTT assay; assay type: functional, cell-based; outline: as §1
SW480 = test: Cytotoxicity against human SW480 cells after 48 hrs by MTT assay; assay type: functional, cell-based; outline: as §1
[1] = Cytotoxicity against human HL60 cells after 48 hrs by MTT assay; assay type: functional, cell-based, HL-60; outline: as §1
[2] = Homo sapiens, SMMC-7721, 48 h, read-out: IC50
[3] = Homo sapiens, MCF7, 48 h, read-out: IC50
[4] = Homo sapiens, A549, 48 h, read-out: IC50
[5] = Homo sapiens, SW480, 48 h, read-out: IC50
[6] = Homo sapiens, HL-60, 48 h, read-out: IC50

Compound | IC50 (SMMC-7721; [2]) | IC50 (MCF7; [3]) | IC50 (A549; [4]) | IC50 (SW480; [5]) | IC50 [1, 6] | IC50 (SMMC-7721; smmc-7721) | IC50 (MCF7; mcf7) | IC50 (A549; a549) | IC50 (SW480; sw480) | IC50 ([1]; hl-60)
C=C1C(=O)[C@]23[C@H](O)[C@H]1CC[C@H]2[C@@]12C=N[C@@]3(O)[C@@H](O)[C@@H]1C(C)(C)CC[C@@H]2O | > 40 µM | > 40 µM | > 40 µM | > 40 µM | > 40 µM |  |  |  |  | 
C=C1C(=O)OC2CC1C[C@H]1[C@@H]2[C@@]23C=NC1(O)[C@@H](O)[C@@H]2C(C)(C)CC[C@@H]3O |  |  |  |  |  | Not Active | Not Active | Not Active | Not Active | Not Active
C=C1C(=O)O[C@H]2C[C@@H]1C[C@H]1[C@@H]2[C@@]23C(OC)O[C@@]1(O)[C@@H](O)[C@@H]2C(C)(C)CC[C@@H]3O (stereo not given in full) |  |  |  |  |  | Active | Active | Active | Active | Active
C=C1C(=O)[C@]23[C@H](O)[C@H]1CC[C@H]2[C@@]12CO[C@]3(O)[C@@H](O)[C@@H]1C(C)(C)CC[C@@H]2O [ORIDONIN] | 7.2 µM | 7.2 µM | 7.2 µM | 7.2 µM | 7.2 µM |  |  |  |  | 

Source: ChEMBL document CHEMBL3421599, “Diterpene alkaloids with an aza-ent-kaurane skeleton from Isodon rubescens” (J Nat Prod, 2015)
